In ChEMBL document CHEMBL3769341, “Discovery and Characterization of GSK2801, a Selective Chemical Probe for the Bromodomains BAZ2A and BAZ2B” (J Med Chem, 2016):
Activity calls are given as the source filed them. The calls are words filed in the database; no cut-off is given here.

Assays:
[1] = molecular target: Bromodomain-containing protein 2 (Homo sapiens) (UniProt P25440); test: Binding affinity to biotinylated BRD2 bromodomain-2 (unknown origin) expressed in Escherichia coli at 0.2 to 1 uM by Biolayer Interferometric analysis
Procedure, shortened: (§1)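 Bromodomains carrying a BirA biotin ligase targeting sequence, coexpressed with BirA in bacteria to give homogeneous in vivo biotin labelling, checked by mass spectrometry. Biotinylated proteins probed by biolayer interferometry with compound at two concentrations, 0.2 and 1.0 μM.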

[2] = molecular target: Bromodomain-containing protein 2 (Homo sapiens) (UniProt P25440); test: Binding affinity to biotinylated BRD2 bromodomain-1 (unknown origin) expressed in Escherichia coli at 0.2 to 1 uM by Biolayer Interferometric analysis; procedure, shortened: as §1
[3] = molecular target: Bromodomain and WD repeat-containing protein 1 (Homo sapiens) (UniProt Q9NSI6); test: Binding affinity to biotinylated WDR9 (unknown origin) expressed in Escherichia coli at 0.2 to 1 uM by Biolayer Interferometric analysis; procedure, shortened: as §1
[4] = molecular target: Transcription initiation factor TFIID subunit 1-like (Homo sapiens) (UniProt Q8IZX4); test: Binding affinity to biotinylated TAF1L bromodomain-1 (unknown origin) expressed in Escherichia coli at 0.2 to 1 uM by Biolayer Interferometric analysis; procedure, shortened: as §1
[5] = molecular target: PH-interacting protein (Homo sapiens) (UniProt Q8WWQ0); test: Binding affinity to biotinylated PHIP (unknown origin) expressed in Escherichia coli at 0.2 to 1 uM by Biolayer Interferometric analysis; procedure, shortened: as §1
[6] = molecular target: SWI/SNF-related matrix-associated actin-dependent regulator of chromatin subfamily A member 2 (Homo sapiens) (UniProt P51531); test: Binding affinity to biotinylated SMARCA2 (unknown origin) expressed in Escherichia coli at 0.2 to 1 uM by Biolayer Interferometric analysis; procedure, shortened: as §1
[7] = molecular target: Tyrosine-protein kinase BAZ1B (Homo sapiens) (UniProt Q9UIG0); test: Binding affinity to biotinylated BAZ1B (unknown origin) expressed in Escherichia coli at 0.2 to 1 uM by Biolayer Interferometric analysis; procedure, shortened: as §1
[8] = molecular target: Histone acetyltransferase p300 (Homo sapiens) (UniProt Q09472); test: Binding affinity to biotinylated EP300 (unknown origin) expressed in Escherichia coli at 0.2 to 1 uM by Biolayer Interferometric analysis; procedure, shortened: as §1
[9] = molecular target: Transcription intermediary factor 1-beta (Homo sapiens) (UniProt Q13263); test: Binding affinity to biotinylated TRIM28 (unknown origin) expressed in Escherichia coli at 0.2 to 1 uM by Biolayer Interferometric analysis; procedure, shortened: as §1
[10] = molecular target: Histone-lysine N-methyltransferase ASH1L (Homo sapiens) (UniProt Q9NR48); test: Binding affinity to biotinylated ASH1L bromodomain (unknown origin) expressed in Escherichia coli at 0.2 to 1 uM by Biolayer Interferometric analysis; procedure, shortened: as §1
[11] = molecular target: Protein polybromo-1 (Homo sapiens) (UniProt Q86U86); test: Binding affinity to biotinylated PB1 bromodomain-4 (unknown origin) expressed in Escherichia coli at 0.2 to 1 uM by Biolayer Interferometric analysis; procedure, shortened: as §1
[12] = molecular target: Bromodomain-containing protein 7 (Homo sapiens) (UniProt Q9NPI1); test: Binding affinity to biotinylated BRD7 (unknown origin) expressed in Escherichia coli at 0.2 to 1 uM by Biolayer Interferometric analysis; procedure, shortened: as §1
[13] = molecular target: Protein polybromo-1 (Homo sapiens) (UniProt Q86U86); test: Binding affinity to biotinylated PB1 bromodomain-6 (unknown origin) expressed in Escherichia coli at 0.2 to 1 uM by Biolayer Interferometric analysis; procedure, shortened: as §1
[14] = molecular target: Bromodomain-containing protein 3 (Homo sapiens) (UniProt Q15059); test: Binding affinity to biotinylated BRD3 bromodomain-1 (unknown origin) expressed in Escherichia coli at 0.2 to 1 uM by Biolayer Interferometric analysis; procedure, shortened: as §1
[15] = molecular target: Bromodomain-containing protein 1 (Homo sapiens) (UniProt O95696); test: Binding affinity to biotinylated BRD1 (unknown origin) expressed in Escherichia coli at 0.2 to 1 uM by Biolayer Interferometric analysis; procedure, shortened: as §1
[16] = molecular target: Bromodomain-containing protein 4 (Homo sapiens) (UniProt O60885); test: Binding affinity to biotinylated BRD4 bromodomain-1 (unknown origin) expressed in Escherichia coli at 0.2 to 1 uM by Biolayer Interferometric analysis; procedure, shortened: as §1
[17] = molecular target: Bromodomain and WD repeat-containing protein 3 (Homo sapiens) (UniProt Q6RI45); test: Binding affinity to biotinylated BRWD3 bromodomain-2 (unknown origin) expressed in Escherichia coli at 0.2 to 1 uM by Biolayer Interferometric analysis; procedure, shortened: as §1
[18] = molecular target: Protein polybromo-1 (Homo sapiens) (UniProt Q86U86); test: Binding affinity to biotinylated PB1 bromodomain-2 (unknown origin) expressed in Escherichia coli at 0.2 to 1 uM by Biolayer Interferometric analysis; procedure, shortened: as §1
[19] = molecular target: Peregrin (Homo sapiens) (UniProt P55201); test: Binding affinity to biotinylated BRPF1 bromodomain-1 (unknown origin) expressed in Escherichia coli at 0.2 to 1 uM by Biolayer Interferometric analysis; procedure, shortened: as §1
[20] = molecular target: Histone acetyltransferase KAT2B (Homo sapiens) (UniProt Q92831); test: Binding affinity to biotinylated PCAF (unknown origin) expressed in Escherichia coli at 0.2 to 1 uM by Biolayer Interferometric analysis; procedure, shortened: as §1
[21] = molecular target: ATPase family AAA domain-containing protein 2B (Homo sapiens) (UniProt Q9ULI0); test: Binding affinity to biotinylated KIAA1240 (unknown origin) expressed in Escherichia coli at 0.2 to 1 uM by Biolayer Interferometric analysis; procedure, shortened: as §1
[22] = molecular target: ATPase family AAA domain-containing protein 2 (Homo sapiens) (UniProt Q6PL18); test: Binding affinity to biotinylated ATAD2 (unknown origin) expressed in Escherichia coli at 0.2 to 1 uM by Biolayer Interferometric analysis; procedure, shortened: as §1
[23] = molecular target: Bromodomain-containing protein 9 (Homo sapiens) (UniProt Q9H8M2); test: Binding affinity to biotinylated C-terminal Avi/His-TEV-fused BRD9 (unknown origin) expressed in Escherichia coli by isothermal titration calorimetric analysis
[24] = molecular target: Bromodomain testis-specific protein (Homo sapiens) (UniProt Q58F21); test: Binding affinity to biotinylated BRDT bromodomain-1 (unknown origin) expressed in Escherichia coli at 0.2 to 1 uM by Biolayer Interferometric analysis; procedure, shortened: as §1
[25] = molecular target: Bromodomain-containing protein 4 (Homo sapiens) (UniProt O60885); test: Binding affinity to biotinylated BRD4 bromodomain-2 (unknown origin) expressed in Escherichia coli at 0.2 to 1 uM by Biolayer Interferometric analysis; procedure, shortened: as §1
[26] = molecular target: Nuclear body protein SP140 (Homo sapiens) (UniProt Q13342); test: Binding affinity to biotinylated SP140 (unknown origin) expressed in Escherichia coli at 0.2 to 1 uM by Biolayer Interferometric analysis; procedure, shortened: as §1
[27] = molecular target: SWI/SNF-related matrix-associated actin-dependent regulator of chromatin subfamily A member 4 (Homo sapiens) (UniProt P51532); test: Binding affinity to biotinylated SMARCA4 (unknown origin) expressed in Escherichia coli at 0.2 to 1 uM by Biolayer Interferometric analysis; procedure, shortened: as §1
[28] = molecular target: Nucleosome-remodeling factor subunit BPTF (Homo sapiens) (UniProt Q12830); test: Binding affinity to biotinylated FALZ (unknown origin) expressed in Escherichia coli at 0.2 to 1 uM by Biolayer Interferometric analysis; procedure, shortened: as §1
[29] = molecular target: Protein polybromo-1 (Homo sapiens) (UniProt Q86U86); test: Binding affinity to biotinylated PB1 bromodomain-5 (unknown origin) expressed in Escherichia coli at 0.2 to 1 uM by Biolayer Interferometric analysis; procedure, shortened: as §1
[30] = molecular target: Transcription initiation factor TFIID subunit 1 (Homo sapiens) (UniProt P21675); test: Binding affinity to biotinylated TAF1 bromodomain-1 (unknown origin) expressed in Escherichia coli at 0.2 to 1 uM by Biolayer Interferometric analysis; procedure, shortened: as §1
[31] = molecular target: Protein polybromo-1 (Homo sapiens) (UniProt Q86U86); test: Binding affinity to biotinylated PB1 bromodomain-1 (unknown origin) expressed in Escherichia coli at 0.2 to 1 uM by Biolayer Interferometric analysis; procedure, shortened: as §1
[32] = molecular target: Chromatin remodeling regulator CECR2 (Homo sapiens) (UniProt Q9BXF3); test: Binding affinity to biotinylated CECR2 (unknown origin) expressed in Escherichia coli at 0.2 to 1 uM by Biolayer Interferometric analysis; procedure, shortened: as §1
[33] = molecular target: Histone acetyltransferase KAT2A (Homo sapiens) (UniProt Q92830); test: Binding affinity to biotinylated GCN5L2 (unknown origin) expressed in Escherichia coli at 0.2 to 1 uM by Biolayer Interferometric analysis; procedure, shortened: as §1
[34] = molecular target: Transcription intermediary factor 1-alpha (Homo sapiens) (UniProt O15164); test: Binding affinity to biotinylated TIF1 bromodomain-1 (unknown origin) expressed in Escherichia coli at 0.2 to 1 uM by Biolayer Interferometric analysis; procedure, shortened: as §1
[35] = molecular target: Bromodomain testis-specific protein (Homo sapiens) (UniProt Q58F21); test: Binding affinity to biotinylated BRDT bromodomain-2 (unknown origin) expressed in Escherichia coli at 0.2 to 1 uM by Biolayer Interferometric analysis; procedure, shortened: as §1
[36] = molecular target: Bromodomain-containing protein 3 (Homo sapiens) (UniProt Q15059); test: Binding affinity to biotinylated BRD3 bromodomain-2 (unknown origin) expressed in Escherichia coli at 0.2 to 1 uM by Biolayer Interferometric analysis; procedure, shortened: as §1
[37] = molecular target: Transcription initiation factor TFIID subunit 1 (Homo sapiens) (UniProt P21675); test: Binding affinity to biotinylated TAF1 bromodomain-2 (unknown origin) expressed in Escherichia coli at 0.2 to 1 uM by Biolayer Interferometric analysis; procedure, shortened: as §1
[38] = molecular target: CREB-binding protein (Homo sapiens) (UniProt Q92793); test: Binding affinity to biotinylated CREBBP (unknown origin) expressed in Escherichia coli at 0.2 to 1 uM by Biolayer Interferometric analysis; procedure, shortened: as §1
[39] = molecular target: Bromodomain adjacent to zinc finger domain protein 2B (Homo sapiens) (UniProt Q9UIF8); test: Binding affinity to biotinylated C-terminal Avi/His-TEV-tagged BAZ2B (unknown origin) expressed in Escherichia coli at 0.2 to 1 uM by Biolayer Interferometric analysis; procedure, shortened: as §1
[40] = molecular target: Transcription initiation factor TFIID subunit 1-like (Homo sapiens) (UniProt Q8IZX4); test: Binding affinity to biotinylated TAF1L bromodomain-2 (unknown origin) expressed in Escherichia coli at 0.2 to 1 uM by Biolayer Interferometric analysis; procedure, shortened: as §1

Bromodomain-containing protein 3 (Homo sapiens), sequence (Q15059 2-726 limits assumed): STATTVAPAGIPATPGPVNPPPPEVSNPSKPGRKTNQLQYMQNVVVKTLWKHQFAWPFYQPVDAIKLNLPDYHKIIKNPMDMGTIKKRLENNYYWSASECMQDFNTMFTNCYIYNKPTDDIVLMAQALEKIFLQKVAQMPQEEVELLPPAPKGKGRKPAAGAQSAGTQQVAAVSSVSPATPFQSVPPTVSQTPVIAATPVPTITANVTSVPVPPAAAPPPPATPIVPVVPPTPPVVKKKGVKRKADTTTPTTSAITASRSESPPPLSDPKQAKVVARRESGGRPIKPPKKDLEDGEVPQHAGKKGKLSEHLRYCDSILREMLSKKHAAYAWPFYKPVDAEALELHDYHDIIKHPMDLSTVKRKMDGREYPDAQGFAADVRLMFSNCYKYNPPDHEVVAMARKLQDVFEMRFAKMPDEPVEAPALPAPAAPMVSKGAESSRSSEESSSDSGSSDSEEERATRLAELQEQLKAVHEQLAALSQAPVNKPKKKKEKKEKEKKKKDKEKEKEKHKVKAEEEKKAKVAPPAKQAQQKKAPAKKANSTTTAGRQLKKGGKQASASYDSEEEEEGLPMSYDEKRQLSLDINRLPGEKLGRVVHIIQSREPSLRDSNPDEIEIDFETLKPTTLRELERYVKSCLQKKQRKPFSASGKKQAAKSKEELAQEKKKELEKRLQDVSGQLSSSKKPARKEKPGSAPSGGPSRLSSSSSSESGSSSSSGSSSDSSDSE
Protein polybromo-1 (Homo sapiens), sequence (Q86U86 whole entry): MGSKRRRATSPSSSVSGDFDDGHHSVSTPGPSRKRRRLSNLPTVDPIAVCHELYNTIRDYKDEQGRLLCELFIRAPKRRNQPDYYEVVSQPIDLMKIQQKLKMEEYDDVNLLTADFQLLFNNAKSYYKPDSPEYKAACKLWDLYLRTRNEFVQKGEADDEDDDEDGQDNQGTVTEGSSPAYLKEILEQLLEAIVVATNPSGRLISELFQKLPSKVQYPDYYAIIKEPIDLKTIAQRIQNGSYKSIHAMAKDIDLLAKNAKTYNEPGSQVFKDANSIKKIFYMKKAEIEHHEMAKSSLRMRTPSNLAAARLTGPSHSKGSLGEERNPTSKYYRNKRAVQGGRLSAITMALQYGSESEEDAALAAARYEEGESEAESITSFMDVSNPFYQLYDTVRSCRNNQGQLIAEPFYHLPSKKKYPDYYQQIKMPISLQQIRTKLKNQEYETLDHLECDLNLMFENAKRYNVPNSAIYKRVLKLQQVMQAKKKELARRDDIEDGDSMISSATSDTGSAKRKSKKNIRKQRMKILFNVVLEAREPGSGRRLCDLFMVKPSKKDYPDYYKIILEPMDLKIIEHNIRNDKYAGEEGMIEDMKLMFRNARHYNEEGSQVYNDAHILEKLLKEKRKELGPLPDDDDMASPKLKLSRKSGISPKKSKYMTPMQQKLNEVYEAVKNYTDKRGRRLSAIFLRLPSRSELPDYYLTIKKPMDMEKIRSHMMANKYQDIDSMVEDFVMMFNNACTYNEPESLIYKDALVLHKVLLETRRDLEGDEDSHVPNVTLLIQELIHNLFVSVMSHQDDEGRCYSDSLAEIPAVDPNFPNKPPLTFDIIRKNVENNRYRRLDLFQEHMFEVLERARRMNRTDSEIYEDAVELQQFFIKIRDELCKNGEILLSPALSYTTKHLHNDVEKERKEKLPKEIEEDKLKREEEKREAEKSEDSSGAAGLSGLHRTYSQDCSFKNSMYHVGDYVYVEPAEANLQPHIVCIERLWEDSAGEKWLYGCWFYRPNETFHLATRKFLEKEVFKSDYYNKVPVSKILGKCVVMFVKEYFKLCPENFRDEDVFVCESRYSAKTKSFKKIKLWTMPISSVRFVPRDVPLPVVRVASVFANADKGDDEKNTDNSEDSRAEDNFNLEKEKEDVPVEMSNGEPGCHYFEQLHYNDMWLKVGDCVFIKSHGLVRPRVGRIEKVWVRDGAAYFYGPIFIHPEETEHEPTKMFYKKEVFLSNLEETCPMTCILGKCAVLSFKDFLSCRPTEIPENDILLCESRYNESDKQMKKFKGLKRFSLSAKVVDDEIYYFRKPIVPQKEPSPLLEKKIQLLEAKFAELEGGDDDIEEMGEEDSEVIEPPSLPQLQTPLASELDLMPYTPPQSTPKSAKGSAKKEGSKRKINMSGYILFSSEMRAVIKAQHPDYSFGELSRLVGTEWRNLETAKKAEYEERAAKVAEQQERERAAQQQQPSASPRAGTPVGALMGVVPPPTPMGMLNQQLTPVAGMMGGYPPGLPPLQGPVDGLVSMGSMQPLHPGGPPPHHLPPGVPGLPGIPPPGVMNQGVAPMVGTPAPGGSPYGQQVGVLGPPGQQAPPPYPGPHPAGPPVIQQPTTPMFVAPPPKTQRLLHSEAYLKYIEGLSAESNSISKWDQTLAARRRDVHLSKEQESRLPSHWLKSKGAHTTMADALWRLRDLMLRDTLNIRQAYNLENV
Transcription initiation factor TFIID subunit 1 (Homo sapiens), sequence (P21675 whole entry): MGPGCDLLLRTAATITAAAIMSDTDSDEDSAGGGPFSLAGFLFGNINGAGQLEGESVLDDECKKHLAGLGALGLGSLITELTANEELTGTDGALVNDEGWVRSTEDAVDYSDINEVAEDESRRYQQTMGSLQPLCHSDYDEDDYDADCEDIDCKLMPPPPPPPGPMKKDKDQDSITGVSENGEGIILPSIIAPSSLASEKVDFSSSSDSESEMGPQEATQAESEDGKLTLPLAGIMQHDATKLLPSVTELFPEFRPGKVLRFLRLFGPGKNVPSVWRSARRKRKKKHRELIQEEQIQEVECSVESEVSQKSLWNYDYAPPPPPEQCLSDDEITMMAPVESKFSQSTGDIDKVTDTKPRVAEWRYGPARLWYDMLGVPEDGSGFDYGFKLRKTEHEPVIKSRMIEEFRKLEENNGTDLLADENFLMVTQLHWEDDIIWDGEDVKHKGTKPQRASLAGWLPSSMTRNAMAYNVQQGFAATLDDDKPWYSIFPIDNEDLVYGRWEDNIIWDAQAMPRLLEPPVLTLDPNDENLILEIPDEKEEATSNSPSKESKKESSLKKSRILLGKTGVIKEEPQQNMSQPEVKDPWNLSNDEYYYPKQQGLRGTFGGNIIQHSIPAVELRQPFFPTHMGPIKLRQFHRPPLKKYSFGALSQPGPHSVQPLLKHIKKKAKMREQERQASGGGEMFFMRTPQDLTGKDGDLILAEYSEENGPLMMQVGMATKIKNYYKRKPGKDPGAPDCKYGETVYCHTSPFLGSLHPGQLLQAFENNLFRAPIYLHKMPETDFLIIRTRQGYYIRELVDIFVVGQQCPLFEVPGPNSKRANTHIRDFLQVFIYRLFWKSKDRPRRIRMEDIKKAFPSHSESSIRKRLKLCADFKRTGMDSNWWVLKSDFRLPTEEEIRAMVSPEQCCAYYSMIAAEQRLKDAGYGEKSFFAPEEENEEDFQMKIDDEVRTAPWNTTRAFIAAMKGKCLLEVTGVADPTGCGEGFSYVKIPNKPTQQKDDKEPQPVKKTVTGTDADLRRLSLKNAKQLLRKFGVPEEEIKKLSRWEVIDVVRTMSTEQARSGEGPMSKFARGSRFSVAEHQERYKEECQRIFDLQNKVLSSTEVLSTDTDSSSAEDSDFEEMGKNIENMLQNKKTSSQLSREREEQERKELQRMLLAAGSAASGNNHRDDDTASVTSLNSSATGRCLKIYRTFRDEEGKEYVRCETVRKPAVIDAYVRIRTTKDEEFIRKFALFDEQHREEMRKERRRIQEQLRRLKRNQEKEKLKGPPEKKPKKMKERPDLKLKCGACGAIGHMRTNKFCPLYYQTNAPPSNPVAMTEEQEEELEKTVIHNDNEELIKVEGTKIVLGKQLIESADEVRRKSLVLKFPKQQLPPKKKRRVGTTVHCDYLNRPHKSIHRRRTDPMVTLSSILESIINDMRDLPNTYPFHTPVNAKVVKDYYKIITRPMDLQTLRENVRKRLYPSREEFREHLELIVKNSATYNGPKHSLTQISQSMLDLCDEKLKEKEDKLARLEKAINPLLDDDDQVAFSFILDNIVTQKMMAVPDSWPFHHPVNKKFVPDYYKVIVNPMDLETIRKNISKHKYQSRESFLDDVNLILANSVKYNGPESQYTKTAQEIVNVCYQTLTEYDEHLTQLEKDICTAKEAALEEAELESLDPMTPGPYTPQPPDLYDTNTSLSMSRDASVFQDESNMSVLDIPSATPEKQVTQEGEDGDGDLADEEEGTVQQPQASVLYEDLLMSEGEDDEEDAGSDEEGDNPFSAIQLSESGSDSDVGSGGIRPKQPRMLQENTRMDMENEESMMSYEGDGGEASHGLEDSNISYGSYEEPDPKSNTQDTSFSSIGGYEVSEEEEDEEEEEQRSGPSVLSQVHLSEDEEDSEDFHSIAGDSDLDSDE
Bromodomain-containing protein 2 (Homo sapiens), sequence (P25440 whole entry, looked up): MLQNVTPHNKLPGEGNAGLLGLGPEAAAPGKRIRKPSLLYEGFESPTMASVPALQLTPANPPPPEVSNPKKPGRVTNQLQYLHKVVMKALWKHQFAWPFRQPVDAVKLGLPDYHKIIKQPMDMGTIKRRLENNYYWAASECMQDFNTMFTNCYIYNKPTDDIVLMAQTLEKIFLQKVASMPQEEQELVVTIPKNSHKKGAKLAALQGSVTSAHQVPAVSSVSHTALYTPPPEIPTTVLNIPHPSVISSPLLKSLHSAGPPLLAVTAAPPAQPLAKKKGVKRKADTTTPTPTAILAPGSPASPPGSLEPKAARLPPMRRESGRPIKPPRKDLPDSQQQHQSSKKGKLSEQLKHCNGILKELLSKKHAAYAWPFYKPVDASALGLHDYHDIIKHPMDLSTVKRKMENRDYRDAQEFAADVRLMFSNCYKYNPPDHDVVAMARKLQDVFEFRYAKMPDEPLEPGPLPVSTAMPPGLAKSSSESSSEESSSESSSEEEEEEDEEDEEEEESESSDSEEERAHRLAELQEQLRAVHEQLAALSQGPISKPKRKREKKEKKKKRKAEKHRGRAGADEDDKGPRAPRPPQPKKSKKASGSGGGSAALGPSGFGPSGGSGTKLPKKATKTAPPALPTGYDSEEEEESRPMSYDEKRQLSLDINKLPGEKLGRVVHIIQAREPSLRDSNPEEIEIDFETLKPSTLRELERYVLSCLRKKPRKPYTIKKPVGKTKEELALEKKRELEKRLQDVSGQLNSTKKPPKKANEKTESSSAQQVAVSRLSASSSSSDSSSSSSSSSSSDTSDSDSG

| Activity [1] | Activity [2] | Activity [3] | Activity [4] | Activity [5] | Activity [6] | Activity [7] | Activity [8] | Activity [9] | Activity [10] | Activity [11] | Activity [12] | Activity [13] | Activity [14] | Activity [15] | Activity [16] | Activity [17] | Activity [18] | Activity [19] | Activity [20] | Structure (SMILES) | other results |
| --- | --- | --- | --- | --- | --- | --- | --- | --- | --- | --- | --- | --- | --- | --- | --- | --- | --- | --- | --- | --- | --- |
| inactive | inactive | inactive | inactive | inactive | inactive | inactive | inactive | inactive | inactive | inactive | inactive | inactive | inactive | inactive | inactive | inactive | inactive | inactive | inactive | CCCOc1ccn2c(C(C)=O)cc(-c3ccccc3S(C)(=O)=O)c2c1 | Activity [21]: inactive; Activity [22]: inactive; Kb [23]: 0.826 ×10⁶ /M; Activity [24]: inactive; Activity [25]: inactive; Activity [26]: inactive; Activity [27]: inactive; Activity [28]: inactive; Activity [29]: inactive; Activity [30]: inactive; Activity [31]: inactive; Activity [32]: inactive; Activity [33]: inactive; Activity [34]: inactive; Activity [35]: inactive; Activity [36]: inactive; Activity [37]: inactive; Activity [38]: inactive |
| inactive | inactive | inactive | inactive | inactive | inactive | inactive | inactive | inactive | inactive | inactive | inactive | inactive | inactive | inactive | inactive | inactive | inactive | inactive | inactive | CCCOc1ccn2c(C(C)=O)cc(-c3cccc(OC)c3)c2c1 | Activity [39]: inactive; Activity [40]: inactive; Activity [21]: inactive; Activity [22]: inactive; Activity [24]: inactive; Activity [25]: inactive; Activity [26]: inactive; Activity [27]: inactive; Activity [28]: inactive; Activity [29]: inactive; Activity [30]: inactive; Activity [31]: inactive; Activity [32]: inactive; Activity [33]: inactive; Activity [34]: inactive; Activity [35]: inactive; Activity [36]: inactive; Activity [37]: inactive; Activity [38]: inactive |
